Measurements published in ChEMBL document CHEMBL1128177, “A 3-amino-4-hydroxy-3-cyclobutene-1,2-dione-containing glutamate analogue exhibiting high affinity to excitatory amino acid receptors” (J Med Chem, 1995).

Assays:
[1] = target: T1, Glutamate NMDA receptor (Rattus norvegicus) (UniProt P35439+Q00959+Q00960+Q00961+Q62645+Q8VHN2+Q9R1M7); test: (§1) Inhibition of stimulus-evoked CA1 pyramidal cell NMDA receptor of the rat hippocampus.; format: functional, tissue-based
Method in brief: (§2)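 Transverse hippocampal slices (500 µm) from 30-50 day male Sprague-Dawley rats. Schaffer collateral stimulation at 0.1 ms, 4-30 V, 0.1 Hz. Extracellular field potential peak amplitude recorded in CA1 stratum radiatum at 34 °C. Medium held 0.1 mM Mg2+ plus 10 μM CNQX to isolate NMDA responses. Drug doubled every 4 min from subthreshold until >70% decline or 8 mM. IC50 interpolated from the log concentration plot; mean of ≥4 experiments.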

[2] = target: T1, Glutamate NMDA receptor (Rattus norvegicus); test: Inhibition of stimulus-evoked […] NMDA receptor response in medial perforant path of the rat hippocampus.; format: functional, tissue-based
Method in brief: (§3)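 Rat hippocampal slices (500 µm, male Sprague-Dawley, 30-50 days) with perforant path stimulation (0.1 ms, 4-30 V, 0.1 Hz). Field potential recorded in the dentate granule cell synaptic field of the lateral or medial perforant path at 34 °C. Drug doubled every 4 min from subthreshold up to >70% inhibition or 8 mM. IC50 interpolated from fractional peak amplitude vs log concentration; mean of ≥4 experiments.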

Rattus norvegicus [3] = species on record: Rattus norvegicus; test: (§4) Inhibition of stimulus-evoked kainate/AMPA receptor responses in CA1 pyramidal cells of the rat hippocampus after QUIS exposure.; format: functional
Method in brief: (§5)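 Schaffer collateral-evoked CA1 field potential in 500 µm rat hippocampal slices, recording medium with 2.4 mM Mg2+, 34 °C. IC50 from 4-min doubling concentration steps, interpolated at 50% peak-amplitude loss; mean of ≥4 experiments. Measured first, then after 5 min 16 μM L-quisqualic acid and washout, then again after 5 min 2 mM L-α-aminoadipic acid and washout.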

Rattus norvegicus [4] = species on record: Rattus norvegicus; test: Inhibition of stimulus-evoked kainate/AMPA receptor responses in CA1 pyramidal cells of the rat hippocampus after reversal with alpha AA.; format: functional; method in brief: as §5
Rattus norvegicus [5] = species on record: Rattus norvegicus; test: (§6) Inhibition of stimulus-evoked kainate/AMPA receptor responses in CA1 pyramidal cells of the rat hippocampus before QUIS exposure.; format: functional; method in brief: as §5
Rattus norvegicus [6] = species on record: Rattus norvegicus; test: Inhibition of stimulus-evoked response in lateral perforant path of the rat hippocampus.
Glutamate NMDA receptor [7] = test: as §1; format: functional, tissue-based; method in brief: as §2
Glutamate NMDA receptor [8] = test: Inhibition of stimulus-evoked […] NMDA receptor response in lateral perforant path of the rat hippocampus.; format: functional, tissue-based; method in brief: as §3
Rattus norvegicus [9] = species on record: Rattus norvegicus; test: as §4; format: functional, organism-based; method in brief: as §5
Rattus norvegicus [10] = species on record: Rattus norvegicus; test: as §6; format: functional, organism-based; method in brief: as §5

Row | Structure (SMILES) | C50 [1] [mM] | C50 [2] [mM] | C50 (Rattus norvegicus [3]) [mM] | C50 (Rattus norvegicus [4]) [mM] | C50 (Rattus norvegicus [5]) [mM] | C50 (Rattus norvegicus [6]) [mM] | IC50 (Glutamate NMDA receptor [7]) [mM] | IC50 (Glutamate NMDA receptor [8]) [mM] | IC50 (Rattus norvegicus [9]) [mM] | IC50 (Rattus norvegicus [10]) [mM]
1 | N[C@@H](C/N=c1\c(O)c(O)c1=O)C(=O)O | 0.01 | 0.0059 | 0.00055 | 0.001 | 0.0011 | 0.0034 | – | – | – | –
2 | Cl.NCC/N=c1\c(O)c(O)c1=O | 3.5 | – | >10 | – | >10 | > 10 | – | – | – | –
3 | NCCC/N=c1\c(O)c(O)c1=O | – | – | – | – | – | – | 5.3 | > 10 | > 10 | > 10
